Experimental data reported in ChEMBL document CHEMBL5370663, “Neurite Outgrowth-Inducing Drimane-Type Sesquiterpenoids Isolated from Cultures of the Polypore Abundisporus violaceus MUCL 56355” (J Nat Prod, 2023).
Activity calls are given as the source filed them.

Key:
[1] = system: Schizosaccharomyces pombe; test: Antifungal activity against Schizosaccharomyces pombe DSM 70572 assessed as fungal growth inhibition at 66.7 to 0.52 microg/ml incubated overnight by serial dilution assay; type: functional, organism-based; details: dose 66.7-0.52 µg/ml
Method in brief: (§1)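 Broth microdilution MIC. Compounds diluted in methanol across 66.7–0.52 μg/mL; incubated overnight. MIC is the lowest concentration with no visible growth of the test strain. Positive controls were ciprofloxacin, kanamycin, gentamycin and oxytetracycline for bacteria and nystatin for fungi.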

Staphylococcus aureus = test: Antibacterial activity against Staphylococcus aureus DSM 346 assessed as bacterial growth inhibition at 66.7 to 0.52 microg/ml incubated overnight by serial dilution assay; type: functional, organism-based; details: dose 66.7-0.52 µg/ml; method in brief: as §1
Bacillus subtilis = test: Antibacterial activity against Bacillus subtilis DSM 10 assessed as bacterial growth inhibition at 66.7 to 0.52 microg/ml incubated overnight by serial dilution assay; type: functional, organism-based; details: dose 66.7-0.52 µg/ml; method in brief: as §1
Acinetobacter baumannii = test: Antibacterial activity against Acinetobacter baumannii DSM 30008 assessed as bacterial growth inhibition at 66.7 to 0.52 microg/ml incubated overnight by serial dilution assay; type: functional, organism-based; details: dose 66.7-0.52 µg/ml; method in brief: as §1
Escherichia coli = test: Antibacterial activity against Escherichia coli DSM 1116 assessed as bacterial growth inhibition at 66.7 to 0.52 microg/ml incubated overnight by serial dilution assay; type: functional, organism-based; details: dose 66.7-0.52 µg/ml; method in brief: as §1
[2] = system: Chromobacterium violaceum; test: Antibacterial activity against Chromobacterium violaceum DSM 30191 assessed as bacterial growth inhibition at 66.7 to 0.52 microg/ml incubated overnight by serial dilution assay; type: functional, organism-based; details: dose 66.7-0.52 µg/ml; method in brief: as §1
Pseudomonas aeruginosa = test: Antibacterial activity against Pseudomonas aeruginosa PA14 assessed as bacterial growth inhibition at 66.7 to 0.52 microg/ml incubated overnight by serial dilution assay; type: functional, organism-based; details: dose 66.7-0.52 µg/ml; method in brief: as §1
[3] = system: Mycolicibacterium smegmatis; test: Antibacterial activity against Mycobacterium smegmatis ATCC 700084 assessed as bacterial growth inhibition at 66.7 to 0.52 microg/ml incubated overnight by serial dilution assay; type: functional, organism-based; details: dose 66.7-0.52 µg/ml; method in brief: as §1
Candida albicans = test: Antifungal activity against Candida albicans DSM 1665 assessed as fungal growth inhibition at 66.7 to 0.52 microg/ml incubated overnight by serial dilution assay; type: functional, organism-based; details: dose 66.7-0.52 µg/ml; method in brief: as §1
Mucor hiemalis = test: Antifungal activity against Mucor hiemalis DSM 2656 assessed as fungal growth inhibition at 66.7 to 0.52 microg/mlincubated overnight by serial dilution assay; type: functional, organism-based; details: dose 66.7-0.52 µg/ml; method in brief: as §1
Rhodotorula glutinis = test: Antifungal activity against Rhodotorula glutinis DSM 10134 assessed as fungal growth inhibition at 66.7 to 0.52 microg/ml incubated overnight by serial dilution assay; type: functional, organism-based; details: dose 66.7-0.52 µg/ml; method in brief: as §1
Wickerhamomyces anomalus = test: Antifungal activity against Pichia anomala DSM 6766 assessed as fungal growth inhibition at 66.7 to 0.52 microg/ml incubated overnight by serial dilution assay; type: functional, organism-based; details: dose 66.7-0.52 µg/ml; method in brief: as §1
KB 3-1 = test: Cytotoxicity against human KB-3-1 cells incubated for 5 days by MTT assay; type: toxicity, cell-based; details: kb 3-1, 120 h, time 5 day
Method in brief: (§2)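 MTT viability test in 96-well plates on KB3.1 (human endocervical adenocarcinoma) and L929 (mouse fibroblast) lines, reported as IC50; epothilone B positive control.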

L929 = test: Cytotoxicity against mouse L929 cells incubated for 5 days by MTT assay; type: toxicity, cell-based; details: l929, 120 h, time 5 day; method in brief: as §2
PC-12 = test: Induction of neurite outgrowth in NGF-treated rat PC12 cells at 5 ug/mL measured after 48 hrs by phase contrast microscopy; type: functional, cell-based; details: dose 5.0 µg/ml
Method in brief: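 PC-12 cells grown in RPMI-1640 with 10% heat-inactivated horse serum, 5% FBS and 2 mM L-glutamine. Seeded at 1.5 × 10^4 cells/well on collagen IV and allowed to attach 6 h at 37 °C, 7.5% CO2. Medium then switched to differentiation medium (1% horse serum) with compound at 5 μg/mL plus NGF 5 ng/mL; DMSO control. Mean neurite length from phase-contrast live imaging at 48 h; five independent experiments, one-tailed t-test.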

C[C@@]12C=C(CO)[C@@H](O)C[C@H]1[C@](C)(C(=O)O)CCC2
active: Activity (PC-12)
inactive: inhibition [1] | inhibition (Staphylococcus aureus) | inhibition (Bacillus subtilis) | inhibition (Acinetobacter baumannii) | inhibition (Escherichia coli) | inhibition [2] | inhibition (Pseudomonas aeruginosa) | inhibition [3] | inhibition (Candida albicans) | inhibition (Mucor hiemalis) | inhibition (Rhodotorula glutinis) | inhibition (Wickerhamomyces anomalus)
Non-Toxic: Activity (KB 3-1) | Activity (L929)

C[C@]12CCC[C@@](C)(C(=O)O)[C@@H]1CC=C1CO[C@H](O)[C@@H]12
active: Activity (PC-12)
Non-Toxic: Activity (KB 3-1) | Activity (L929)
inactive: inhibition [1] | inhibition (Staphylococcus aureus) | inhibition (Bacillus subtilis) | inhibition (Acinetobacter baumannii) | inhibition (Escherichia coli) | inhibition [2] | inhibition (Pseudomonas aeruginosa) | inhibition [3] | inhibition (Candida albicans) | inhibition (Mucor hiemalis) | inhibition (Rhodotorula glutinis) | inhibition (Wickerhamomyces anomalus)

C[C@@]1(C(=O)O)CCC[C@]2(C)c3cocc3C(=O)C[C@@H]12
active: Activity (PC-12)
Non-Toxic: Activity (KB 3-1) | Activity (L929)
inactive: inhibition [1] | inhibition (Staphylococcus aureus) | inhibition (Bacillus subtilis) | inhibition (Acinetobacter baumannii) | inhibition (Escherichia coli) | inhibition [2] | inhibition (Pseudomonas aeruginosa) | inhibition [3] | inhibition (Candida albicans) | inhibition (Mucor hiemalis) | inhibition (Rhodotorula glutinis) | inhibition (Wickerhamomyces anomalus)

C[C@@]12C=C(CO)C(=O)C[C@H]1[C@](C)(C(=O)O)CC[C@@H]2O
active: Activity (PC-12)
Non-Toxic: Activity (KB 3-1) | Activity (L929)
inactive: inhibition [1] | inhibition (Staphylococcus aureus) | inhibition (Bacillus subtilis) | inhibition (Acinetobacter baumannii) | inhibition (Escherichia coli) | inhibition [2] | inhibition (Pseudomonas aeruginosa) | inhibition [3] | inhibition (Candida albicans) | inhibition (Mucor hiemalis) | inhibition (Rhodotorula glutinis) | inhibition (Wickerhamomyces anomalus)

C[C@]12CCC[C@@](C)(C(=O)O)[C@@H]1CC=C(CO)[C@H]2C=O
Non-Toxic: Activity (KB 3-1) | Activity (L929)
active: Activity (PC-12)
inactive: inhibition [1] | inhibition (Staphylococcus aureus) | inhibition (Bacillus subtilis) | inhibition (Acinetobacter baumannii) | inhibition (Escherichia coli) | inhibition [2] | inhibition (Pseudomonas aeruginosa) | inhibition [3] | inhibition (Candida albicans) | inhibition (Mucor hiemalis) | inhibition (Rhodotorula glutinis) | inhibition (Wickerhamomyces anomalus)

COC(=O)[C@H]1C(C(=O)O)=CC[C@@H]2[C@]1(C)CCC[C@@]2(C)C(=O)O
inactive: inhibition [1] | inhibition (Staphylococcus aureus) | inhibition (Bacillus subtilis) | inhibition (Acinetobacter baumannii) | inhibition (Escherichia coli) | inhibition [2] | inhibition (Pseudomonas aeruginosa) | inhibition [3] | inhibition (Candida albicans) | inhibition (Mucor hiemalis) | inhibition (Rhodotorula glutinis) | inhibition (Wickerhamomyces anomalus)
Non-Toxic: Activity (KB 3-1) | Activity (L929)

C[C@@]1(C(=O)O)CCC[C@]2(C)C3=C(COC3=O)C(=O)C[C@@H]12
inactive: inhibition [1] | inhibition (Staphylococcus aureus) | inhibition (Bacillus subtilis) | inhibition (Acinetobacter baumannii) | inhibition (Escherichia coli) | inhibition [2] | inhibition (Pseudomonas aeruginosa) | inhibition [3] | inhibition (Candida albicans) | inhibition (Mucor hiemalis) | inhibition (Rhodotorula glutinis) | inhibition (Wickerhamomyces anomalus)
Non-Toxic: Activity (KB 3-1) | Activity (L929)

C[C@@]12C=C(C(=O)O)[C@@H](O)C[C@H]1[C@](C)(C(=O)O)CCC2
active: Activity (PC-12)
Non-Toxic: Activity (KB 3-1) | Activity (L929)
inactive: inhibition [1] | inhibition (Staphylococcus aureus) | inhibition (Bacillus subtilis) | inhibition (Acinetobacter baumannii) | inhibition (Escherichia coli) | inhibition [2] | inhibition (Pseudomonas aeruginosa) | inhibition [3] | inhibition (Candida albicans) | inhibition (Mucor hiemalis) | inhibition (Rhodotorula glutinis) | inhibition (Wickerhamomyces anomalus)
